Assay outcomes as filed in PubChem BioAssay.
Measles CPE = protection of cells from measles virus | Measles virus-infected cells, CPE protection, absorbance | protection (pct of control), % at 4 µM | 140,000 tested, 1.5% active | AID 841; in the data active = protection mostly above about 24%, no sharp cut-off; inactive = mostly below about 26%
Yeast growth inh = reduces growth of yeast BB579 in restrictive medium; AID 804; inhibition, % at 10 µM; S. cerevisiae BB579 growth, OD615, 48 h; 140,000 tested, 0.51% active;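 active = inhibition above a set limit, 3 SD over the mean compound inhibition, cut at about 44% in these data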
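Test system: DeaD yeast strain BB579 / Buffer or medium: restrictive glucose-based CSMM-D medium / Doses: single 10 µM dose / Schedule: 4 h cell preincubation, 48 h compound exposure, 30 °C humidified / Technique: culture absorbance at 615 nm / Controls: amphotericin B positive control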
RAM network inh = blocks the yeast RAM network | inhibition, % at 50 µM | S. cerevisiae dse1pr::URA3 reporter, 5-FOA growth OD615, 2 d; analog-sensitive cbk1-as2 kinase mutant strain | AID 868 | 190,000 tested, 1.8% active;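 active = inhibition above a set limit, 3 SD over mean compound inhibition, cut at about 8.4% in these data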;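 note: 0% = DMSO-only wells with no growth and 100% = 10 µM 1-NA-PP1 full growth; inhibition rescues growth on 5-FOA so higher OD means more RAM inhibition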
Yeast lifespan up = yeast lifespan extension | inhibition of the nicotinamide effect, % at 10 µM | S. cerevisiae growth with nicotinamide, OD615; deaD strain in restrictive glucose medium | 130,000 tested, 0.68% active | AID 775;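 active = inhibition above a set limit, placed 3 SD over the median of all compounds, cut at about 26% in these data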;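 note: 0% = nicotinamide-treated wells and 100% = cells grown without nicotinamide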
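Assay system: DeaD-strain S. cerevisiae. Medium: CSMM-D glucose medium, restrictive. Reagent: nicotinamide, 1.5 mM, co-present with compound. Compound: 10 µM single point, 0.25% DMSO. Schedule: culture preincubation 4 h, compound exposure 48 h, both 30 °C. Detection: absorbance at 615 nm.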
Phagocytosis inh = macrophage phagocytosis inhibition; J774A.1 macrophage IgG-bead phagocytosis, imaging; inhibition, % at 5 µM; 110,000 tested, 0.07% active; AID 1029;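 active = inhibition above the mean of the plate negative controls plus 5 SD, cut at about 13% in these data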;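 note: phagocytic index as fraction of beads internalized from green versus red external bead signal; plate controls were DMSO negative control for no effect and cytochalasin-D positive control for full effect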
Active calls of the source: *; · = no result shown; [ ] = dose if it differs, or a comment. Only some compounds are listed: those with a hit (about 3.6% of all), similar ones and a draw of the others.

SMILES	Measles CPE	Yeast growth inh	RAM network inh	Yeast lifespan up	Phagocytosis inh
O=C(CNc1ccc2ccccc2c1)N/N=C/C=C/c1cccc([N+](=O)[O-])c1	13.9	-26.7	2.0	0.5	-0.7
Cc1noc(C)c1COc1ccc(C(=O)OCC(=O)Nc2cccc(S(=O)(=O)N3CCOCC3)c2)cc1	23.1	-32.5	8.3	3.0	-10.1
Cc1ccc(CC2C(=O)N(c3ccc(C)cc3)C(=O)C2C)cc1 (stereo not given)	·	·	1.6	·	·
O=C(O)c1ccc(CSc2nc(-c3ccc(Cl)cc3)cc(C(F)(F)F)n2)cc1	1.8	-8.8	0.4	-8.6	-0.9
O=C(Nc1cccc(C(F)(F)F)c1)c1cccnc1N1CCOCC1	7.8	-27.9	2.1	-0.9	-3.1
Cc1ccc(C(=O)NC(=S)NCC2CCCO2)cc1 (stereo not given)	2.0	-33.4	0.3	31.9*	·
O=C(NCCc1ccccn1)C(F)(F)C(F)(F)C(F)(F)C(F)(F)C(F)(F)C(F)(F)C(F)(F)C(F)F	21.5	-26.4	-0.6	33.3*	-8.8
COc1ccccc1-c1cc(SC)c(C#N)c(=O)o1	18.6	-26.1	9.3*	26.5*	-1.7
COC(=O)[C@H](C)[C@@H]1C[C@@]1(C)[C@@H](NC(=O)OCc1ccccc1)c1ccccc1	1.8	-46.3	8.6*	9.3	·
CSCCC(NC(=O)c1ccc([N+](=O)[O-])cc1Cl)C(=O)OCC(=O)NCCCc1ccccc1 (stereo not given)	2.9	-37.6	9.5*	4.3	-14.8
O=C(c1ccc2c(=O)n3c(nc2c1)CCCCC3)N1CCN(C(c2ccccc2)c2ccccc2)CC1	42.4*	-12.4	-1.1	-12.8	-0.4
COc1cc(NC(=O)COC(=O)/C=C/c2ccc(Cl)cc2Cl)cc(OC)c1	32.1	-38.6	9.5*	4.0	3.0
Cc1ccc(-c2csc(NC(=O)c3ccc4c(=O)n5c(nc4c3)CCCCC5)n2)cc1	55.9*	-24.0	0.4	5.8	-2.6
CC(=O)Nc1cccc(Oc2ncnc3scc(-c4ccc(C(C)C)cc4)c23)c1	59.9*	1.2	7.6	0.3	-3.9
Cc1cc(NS(=O)(=O)c2ccc(NC(=O)c3ccc(Br)o3)cc2)nc(C)n1	·	·	0.1	·	·
CC1(C)CC(=O)C2=C(C1)OC1=C(C(=O)CC(C)(C)C1)C2(C)C	13.5	-9.6	2.5	2.9	-8.3
Cc1cc(C)cc(NS(=O)(=O)c2cnc(Cl)c(Cl)c2)c1	10.3	76.2*	-1.4	-18.2	-1.6
C=CCn1c(SCC(=O)NCc2ccco2)nc2sc3c(c2c1=O)CCCC3	9.8	-58.9	2.9	-0.9	-1.0
CCC(C)C(NC(=O)C1CCC(C)CC1)C(=O)NC(CCSC)C(=O)OC (stereo not given)	23.1*	0.3	0.0	-6.0	-0.9
Cc1ccc(S(=O)(=O)N2CCCCC2)cc1NC(=O)c1ccc2c(=O)n3c(nc2c1)CCCCC3	6.7	-19.4	1.2	5.4	·
O=C(COc1ccccc1N1C(=O)c2ccccc2C1=O)c1ccc(Cl)cc1	4.3	-24.6	-0.2	-3.3	6.1*[artifact]
Cc1ccc(S(=O)(=O)Oc2ccccc2/C=N/NC(N)=S)cc1	13.2	-31.7	9.1*	11.2	-0.8
Cc1ccccc1NC(NC(=O)c1cccs1)C(Cl)(Cl)Cl (stereo not given)	12.5	-21.9	0.9	-3.7	-1.8
CN(CC(=O)N1CCCC1)S(=O)(=O)c1cc(Cl)ccc1Cl	20.7	-31.7	1.1	-5.1	25.2*[artifact]
Cc1nc2ncnn2c(C)c1CCC(=O)NCCc1ccccc1	100.4*	-32.3	1.7	-20.2	3.3
SMILES	Measles CPE	Yeast growth inh	RAM network inh	Yeast lifespan up	Phagocytosis inh
O=C(O)CCS(=O)(=O)c1nc(-c2cccs2)cc(C(F)(F)F)n1	10.9	-41.8	-0.4	19.4	-1.1
COc1ccc(S(=O)(=O)N(CC(=O)NCCC(C)C)c2ccccc2)cc1OC	·	·	3.0	·	·
Cc1ccc(C2=[N+]([O-])C(C)(C)N(O)C2(C)C)cc1	46.4*	-34.7	2.0	6.8	-3.5
C=CSc1sc(Cl)c(N(CC)CC)c1[N+](=O)[O-]	·	·	2.6	·	·
COC(=O)CCC/C=C1\SC[C@@H](NC(=O)c2ccccc2)C1NC(C)=O (stereo not given in full)	7.4	-49.8	1.2	4.6	-0.4
OC(COC(c1ccc(Cl)cc1)c1ccc(Cl)cc1)CN1CCN(c2ccccn2)CC1 (stereo not given)	11.6	-27.9	0.1	5.5	1.3
Brc1ccc(CNCc2cccs2)cc1	18.9*	-2.4	1.9	7.1	-4.0
C=CCSc1ncccc1C(=O)NCc1ccccc1	79.8*	-8.9	1.3	-4.4	-2.8
COc1ccc(CNC(=O)CSc2nnc3c(Cl)cc(C(F)(F)F)cn23)cc1OC	15.6	-39.8	1.3	-3.2	-2.9
COc1cccc(NC(=O)COC(=O)/C=C/c2ccc(Cl)cc2Cl)c1	9.2	-20.4	7.0	-5.5	·
CC(OC(=O)C1=COCCO1)C(=O)Nc1ccc(Oc2ccccc2)cc1 (stereo not given)	6.8	-34.4	10.4*	-14.4	0.9
CCOC(=O)N1CCC(NC(=O)C2CCCCN2S(=O)(=O)c2ccc(F)cc2)CC1 (stereo not given)	34.5*	-14.6	-0.1	-2.5	0.8
